An excerpt weighted towards active compounds, which were near 1.6% of everything screened.
DNMT1 inh: blocks human DNA methyltransferase DNMT1; P26358; DNMT1 molecular beacon, Hinp1I cleavage, fluorescence; inhibition (reported as % activation of signal), % at 10 µM; 360,000 tested, 0.83% active; AID 588458; in the data active means inhibition above about 50%
Scp-1 inhibitor: blocks human Scp-1 phosphatase activity; Q9GZU7; Recombinant Scp1, phosphopeptide, malachite green phosphate absorbance; 340,000 tested, 0.88% active; inhibition, % at 20 µM;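 active means inhibition above about 50% at 20 µM, limit read from the data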
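Test system: SCP-1 phosphatase catalytic domain, residues 76-261 | Compound dosing: One concentration, 20 µM, with 1.0% DMSO | Schedule: 45 min room-temperature reaction, 5 min colour, 30 min stabiliser | Detection: Absorbance at 630 nm | Read-out basis: % inhibition of SCP-1 phosphate liberation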
SUMO1 PPI mod: SUMO1-SIM interaction modulation. P63165. SUMO1 binding to a labelled peptide, TR-FRET, 1 h. inhibition, % at 20 µM. 360,000 tested, 0.33% active; in the data active means inhibition above about 37%
CFTR F508del cor: CFTR F508del correction in bronchial cells | CFBE cells, YFP halide quenching; stimulated with forskolin plus potentiator P3; % fluorescence drop versus neutral controls | activity (quench increase), % at 7.58 µM | 350,000 tested, 0.36% active;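 active means mean added fluorescence quench of at least 8% versus neutral control, with both replicates also reaching 8%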;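 further: cells transiently co-express mutant CFTR-F508del with the halide-sensitive YFP; corrector assay measuring rescue of mutant channel to the surface after 24 h compound exposure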
LMPTP block: blocks human LMPTP phosphatase; P24666; recombinant LMPTP-A, OMFP fluorogenic substrate, fluorescence intensity; 360,000 tested, 0.22% active; inhibition, % at 20 µM;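 active means compounds that cut the enzyme signal by at least half of the control window in the single-dose screen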
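Test system – LMPTP-A phosphatase enzyme · Quantity – 0.625 nM LMPTP-A final · Reagent – OMFP substrate, 400 µM final · Dosing – one test concentration per compound, 20 µM, with 3% DMSO overall · Timing – 50 min enzyme reaction at room temperature, protected from light · Detection – fluorescence intensity · Controls – substrate-only low control, DMSO enzyme-plus-substrate high control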
STEP block: STEP (human) phosphatase inhibition. inhibition, % at 20 µM. recombinant STEP, OMFP fluorogenic substrate, fluorescence. 360,000 tested, 0.25% active. AID 588621;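 active means inhibition at 20 µM, scaled per plate between control wells, above about 37%, limit read from the data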
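Also added – OMFP at 25 µM · Test system – STEP tyrosine phosphatase · Technique – FITC-channel fluorescence of OMFP product · Schedule – 20 min at room temperature, dark · Evaluation – control-normalized % inhibition with plate pattern correction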
DNMT1 confirm: confirmation of human DNMT1 inhibitors. inhibition, % at 10 µM. 2,300 tested, 8% active. AID 602385. DNMT1 molecular beacon HinP1I cleavage, fluorescence. shares compounds with DNMT1 inh;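 active means average inhibition of at least 30% in the single-concentration confirmation test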
Beacon interf: counter-screen for DNMT1 inhibitors: spectral interference; 2,300 tested, 1% active; shares compounds with DNMT1 inh; activation (fluorescence interference), % at 10 µM; DNMT1 molecular beacon spectral interference counterscreen, fluorescence 485/520;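 active means activation of at least 30% at 10 µM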;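 further: DNMT1 catalytic domain with a HinP1I cleavage step and a FAM/dabcyl DNA beacon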
Of the large screens only hits and unclear results are named; the others gave an inactive call (follow-up assays come after a bar, where shown); ! = not confirmed by another sample.

C[C@@H]1CN([C@@H](C)CO)S(=O)(=O)c2ccc(C#Cc3ccccc3F)cc2O[C@@H]1CN(C)C(=O)c1ccc2c(c1)OCO2	none (no result: DNMT1 inh, Scp-1 inhibitor, SUMO1 PPI mod, LMPTP block, STEP block)
O=C(Cc1ccccc1)Nc1ccc(N2CCOCC2)cc1	none
O=C(c1ccccn1)N1CC2(C1)[C@@H](c1ccccc1)[C@@H](CO)N2Cc1ccc(Cl)cc1	none (no result: DNMT1 inh, Scp-1 inhibitor, SUMO1 PPI mod, LMPTP block, STEP block)
CC(C)NC(=O)N(C)C[C@H]1Oc2cc(-c3cccnc3)ccc2S(=O)(=O)N([C@H](C)CO)C[C@@H]1C	none (no result: DNMT1 inh, Scp-1 inhibitor, SUMO1 PPI mod, LMPTP block, STEP block)
CN(C)c1ccc(-c2ccnc3c2CC(C)(C(=O)NCC2CCOCC2)O3)cc1 (stereo not drawn)	DNMT1 inh 59 (no result: Scp-1 inhibitor) | DNMT1 confirm inactive | Beacon interf inactive
O=C(C[C@H]1C[C@@H]2c3cc(NC(=O)Nc4ccccc4)ccc3O[C@@H]2[C@@H](CO)O1)NCc1ccccn1	none (no result: DNMT1 inh, Scp-1 inhibitor, SUMO1 PPI mod, LMPTP block, STEP block)
Cc1ccc(C(=O)N[C@H](C(=O)OCc2cc(=O)n3c(n2)sc2ccccc23)C(C)C)cc1	DNMT1 inh 84 (no result: CFTR F508del cor) | DNMT1 confirm inactive | Beacon interf inactive
CC[n+]1c(/C=C/c2ccc(N(C)C)cc2)ccc2ccccc21	none (no result: CFTR F508del cor)
CCCCN1C=C(C(=O)OC)C(c2ccccc2C(F)(F)F)C(C(=O)OC)=C1	none (no result: CFTR F508del cor)
O=C(N/N=C\c1ccc(Br)o1)C1COc2ccccc2O1 (stereo not drawn)	DNMT1 inh 51 | DNMT1 confirm inactive | Beacon interf inactive
CCOc1cccc(C(=O)NC(=S)Nc2ccc(N3CCCC3)cc2)c1	DNMT1 inh 72 (no result: CFTR F508del cor) | DNMT1 confirm inactive | Beacon interf inactive
O=C(/C=C/c1ccco1)Nc1ccccc1C(=O)O	DNMT1 inh 80, Scp-1 inhibitor 54 | DNMT1 confirm inactive | Beacon interf inactive
O=S(=O)(c1ccccc1F)N1CCCCN2[C@@H](CO)[C@@H](c3ccc(-c4cncnc4)cc3)[C@@H]2C1	none (no result: DNMT1 inh, Scp-1 inhibitor, SUMO1 PPI mod, LMPTP block, STEP block)
S=c1[nH]nc(-c2ccco2)n1/N=C/C=C/c1ccco1	DNMT1 inh 83 (no result: CFTR F508del cor) | DNMT1 confirm inactive | Beacon interf inactive
CC(C)OCCCn1c(=N)c(C(N)=S)cc2c(=O)n3ccccc3nc21	DNMT1 inh 64.3 (no result: CFTR F508del cor) | DNMT1 confirm inactive | Beacon interf inactive
CCc1ccc(-c2cc(C(F)(F)F)n3nc(C(=O)Nc4cnn(Cc5ccc(C)cc5)c4)cc3n2)s1	DNMT1 inh 56 (no result: CFTR F508del cor) | DNMT1 confirm inactive | Beacon interf inactive
COc1ccc(-c2c(-c3cc(OC)cc(OC)c3)n(C)c3ccc(-c4cnc(N)nc4)cc23)cc1	DNMT1 inh 54 | DNMT1 confirm inactive | Beacon interf inactive
O=C(Cc1ccc(Cl)cc1)Nc1ccc(NC(=O)c2ccccc2)cc1	DNMT1 inh 56 (no result: CFTR F508del cor) | DNMT1 confirm inactive | Beacon interf inactive
O=C(Oc1ccc(-c2ccccc2)cc1)c1ccco1	none
CCOC(=O)c1ccc(CNS(=O)(=O)c2c(C)ccc3nsnc23)o1	DNMT1 inh 69 (no result: CFTR F508del cor) | DNMT1 confirm inactive | Beacon interf inactive
COc1cccc(CN2CCC3(CC2)CN(C(=O)C2CC2)[C@H](CO)c2c3c3ccc(OC)cc3n2C)c1	none (no result: DNMT1 inh, Scp-1 inhibitor, SUMO1 PPI mod, LMPTP block, STEP block)
COc1ccc2c(c1)N(C)/C(=C1/SC(=NCc3ccccc3)N(c3ccccc3)C1=O)S2	DNMT1 inh 53 (no result: CFTR F508del cor) | DNMT1 confirm inactive | Beacon interf inactive
CC(C)NC(=O)N(C)C[C@@H]1OCCCC[C@H](C)Oc2ccc(N(C)C)cc2C(=O)N([C@@H](C)CO)C[C@H]1C	none (no result: DNMT1 inh, Scp-1 inhibitor, SUMO1 PPI mod, LMPTP block, STEP block)
CC(C)NC(=O)N[C@H]1C=C[C@@H](CC(=O)NC2Cc3ccccc3C2)O[C@@H]1CO	none (no result: DNMT1 inh, Scp-1 inhibitor, SUMO1 PPI mod, LMPTP block, STEP block)
COc1ccc(S(=O)(=O)Nc2cccc3c2O[C@@H](CN(C)S(=O)(=O)c2c(C)noc2C)[C@H](C)CN([C@H](C)CO)C3=O)cc1	none (no result: DNMT1 inh, Scp-1 inhibitor, SUMO1 PPI mod, LMPTP block, STEP block)
NC(=O)c1nsc(C(=O)N(c2ccccc2)C(C(=O)NC2CCCC2)c2cccs2)c1N (stereo not drawn)	DNMT1 inh 54 | DNMT1 confirm inactive | Beacon interf inactive
C[C@@H]1CN([C@H](C)CO)C(=O)c2cc(N(C)C)ccc2O[C@@H](C)CCCCO[C@@H]1CN(C)S(=O)(=O)c1cccs1	none (no result: DNMT1 inh, Scp-1 inhibitor, SUMO1 PPI mod, LMPTP block, STEP block)
Cc1ccc(-c2ccc(/C=N\NC(=O)c3cc4c(ccc5ccccc54)o3)o2)cc1[N+](=O)[O-]	DNMT1 inh 72 (no result: CFTR F508del cor) | DNMT1 confirm inactive | Beacon interf inactive

Source: PubChem
